{"source": "ChEMBL document CHEMBL5331087", "about": "“Targeted AURKA degradation: Towards new therapeutic agents for neuroblastoma” (Eur J Med Chem, 2023)", "key": {"[1]": {"target": "T1, Protein cereblon/Aurora kinase A (Homo sapiens) (UniProt O14965+Q96SW2)", "T1 sequence (O14965 whole entry, looked up)": "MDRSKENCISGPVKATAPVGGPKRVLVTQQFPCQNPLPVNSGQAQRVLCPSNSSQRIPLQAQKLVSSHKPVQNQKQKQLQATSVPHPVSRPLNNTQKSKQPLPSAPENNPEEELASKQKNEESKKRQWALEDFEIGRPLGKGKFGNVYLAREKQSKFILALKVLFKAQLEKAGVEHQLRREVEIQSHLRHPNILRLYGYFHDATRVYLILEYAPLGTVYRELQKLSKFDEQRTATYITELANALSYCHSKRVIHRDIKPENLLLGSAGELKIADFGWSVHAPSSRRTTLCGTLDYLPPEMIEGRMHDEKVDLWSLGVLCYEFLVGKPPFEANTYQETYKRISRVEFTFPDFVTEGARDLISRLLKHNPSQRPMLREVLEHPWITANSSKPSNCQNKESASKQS", "T1 sequence (Q96SW2 whole entry, looked up)": "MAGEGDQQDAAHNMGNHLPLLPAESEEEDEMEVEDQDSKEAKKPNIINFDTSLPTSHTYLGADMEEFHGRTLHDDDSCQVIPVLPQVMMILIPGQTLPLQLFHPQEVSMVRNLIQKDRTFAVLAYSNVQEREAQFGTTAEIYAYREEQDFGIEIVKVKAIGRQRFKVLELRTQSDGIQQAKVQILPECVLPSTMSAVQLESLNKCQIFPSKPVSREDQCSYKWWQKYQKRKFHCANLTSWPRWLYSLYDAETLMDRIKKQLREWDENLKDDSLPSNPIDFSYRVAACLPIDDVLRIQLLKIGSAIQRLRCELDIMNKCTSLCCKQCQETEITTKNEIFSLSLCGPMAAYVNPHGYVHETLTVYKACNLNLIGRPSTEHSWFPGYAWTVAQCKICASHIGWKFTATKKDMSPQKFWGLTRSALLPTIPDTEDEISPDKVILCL", "experiment": "PROTAC activity at AURKA/CRBN in human NGP cells assessed as AURKA degradation at 10 to 1000 nM measured for 24 hrs by immunoblotting analysis", "type": "cell-based", "conditions": "dose 10-1000 nM", "procedure,_shortened": "(§1)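 NGP cells were seeded at about 2×10^6 per flask, adhered for 48 h, and were then treated for 24 h with DMSO matched. Lysis was in RIPA with protease/phosphatase inhibitors. AURKA was quantified by capillary Simple Western with peak areas normalised to vinculin. Fold change is relative to DMSO (mean ± SD, n = 3).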"}, "[2]": {"experiment": "Growth inhibition of patient derived NB139 Neuroblastoma organoid assessed as reduction in viability incubated for […] by CellTiter Glo 3D assay relative to control", "type": "functional", "conditions": "Homo sapiens"}, "[3]": {"target": "T1, Protein cereblon/Aurora kinase A (Homo sapiens)", "experiment": "PROTAC activity at AURKA/CRBN in human NGP cells assessed as AURKA degradation at 10 to 1000 nM measured for 24 hrs in presence of thalidomide by Western blot analysis", "type": "cell-based", "conditions": "dose 10-1000 nM"}, "[4]": {"target": "T2, N-myc proto-oncogene protein (Homo sapiens) (UniProt P04198)", "T2 sequence (whole entry)": "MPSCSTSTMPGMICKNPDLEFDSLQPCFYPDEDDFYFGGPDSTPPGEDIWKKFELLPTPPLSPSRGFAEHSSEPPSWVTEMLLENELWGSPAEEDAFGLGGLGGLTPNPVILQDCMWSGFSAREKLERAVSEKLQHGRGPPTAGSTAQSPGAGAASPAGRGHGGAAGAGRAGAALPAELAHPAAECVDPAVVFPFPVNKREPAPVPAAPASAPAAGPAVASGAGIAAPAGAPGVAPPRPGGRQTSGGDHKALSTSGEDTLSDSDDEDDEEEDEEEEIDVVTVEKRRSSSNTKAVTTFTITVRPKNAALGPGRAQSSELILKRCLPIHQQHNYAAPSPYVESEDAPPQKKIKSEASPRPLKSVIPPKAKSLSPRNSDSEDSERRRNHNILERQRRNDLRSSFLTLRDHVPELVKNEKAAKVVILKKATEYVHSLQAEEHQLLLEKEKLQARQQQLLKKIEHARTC", "experiment": "Induction of MYCN degradation in human NGP cells incubated for 24 hrs by immunoblotting analysis", "type": "cell-based", "conditions": "dose 10-1000 nM"}, "[5]": {"target": "T1, Protein cereblon/Aurora kinase A (Homo sapiens)", "experiment": "PROTAC activity at AURKA/CRBN in human NGP cells assessed as reduction in AURKA level at 500 nM measured for 1 hr by Western blot analysis", "type": "cell-based", "design": "scale not given: the % may be the effect or the level left", "procedure,_shortened": "(§2)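 NGP cells were treated with 500 nM compound and harvested at 0, 1, 3, 6, 24, 48 and 72 h. RIPA lysates (35 µg) were run on 10% SDS-PAGE and blotted to nitrocellulose. AURKA and MYCN were probed with vinculin as loading control and quantified by densitometry. Values are percent remaining relative to the DMSO control at each timepoint (n = 3).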"}, "[6]": {"target": "T1, Protein cereblon/Aurora kinase A (Homo sapiens)", "experiment": "PROTAC activity at AURKA/CRBN in human NGP cells assessed as reduction in AURKA level at 500 nM measured for 48 hrs by Western blot analysis", "type": "cell-based", "design": "scale not given: the % may be the effect or the level left", "procedure,_shortened": "as §2"}, "[7]": {"target": "T1, Protein cereblon/Aurora kinase A (Homo sapiens)", "experiment": "PROTAC activity at AURKA/CRBN in human NGP cells assessed as increase in pCHK1 level at 10 to 1000 nM measured for 24 hrs by immunoblotting analysis", "type": "cell-based", "conditions": "dose 10-1000 nM"}, "[8]": {"experiment": "Growth inhibition of patient derived NB067 Neuroblastoma organoid assessed as reduction in viability […] by CellTiter Glo 3D assay", "type": "functional, tissue-based", "conditions": "Homo sapiens", "procedure,_shortened": "(§3)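 Patient-derived organoids were dissociated to single cells with Accutase and seeded in NB organoid medium at 5000 (000GKX), 20000 (NB059), 5000 (NB067) or 3000 (NB139) cells/well. Compound was added after 24 h over a concentration range in triplicate, with DMSO matched. Incubation was 120 h at 37 °C and 5% CO2. Viability was read by CellTiter-Glo 3D, and absolute IC50 derived (n = 1).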"}, "[9]": {"target": "T2, N-myc proto-oncogene protein (Homo sapiens)", "experiment": "Induction of MYCN degradation in human NGP cells at 500 nM measured for 72 hrs by Western blot analysis relative to control", "type": "cell-based", "procedure,_shortened": "as §2"}, "[10]": {"target": "T1, Protein cereblon/Aurora kinase A (Homo sapiens)", "experiment": "PROTAC activity at AURKA/CRBN in human NGP cells assessed as AURKA degradation at 100 nM measured for 3 hrs by shotgun proteome profiling relative to control"}, "[11]": {"experiment": "Antiproliferative activity against human N206 cells assessed as reduction in cell viability incubated for 48 hrs", "type": "functional, cell-based", "procedure,_shortened": "(§4)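 Cells were grown in RPMI 1640 with 10% FCS and 2 mM L-glutamine. Seeding was 4500 cells/well for NGP, IMR-32 and N206, and 2100 cells/well for SK-N-AS, with adherence overnight. Compound was dispensed over a concentration range in triplicate. Confluence was imaged live for 48 h and normalised to the DMSO control. Absolute IC50 came from a four-parameter variable-slope fit (n = 4).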"}, "[12]": {"experiment": "Antiproliferative activity against human NGP cells assessed as reduction in cell viability incubated for 48 hrs", "type": "functional, cell-based", "procedure,_shortened": "as §4"}, "[13]": {"experiment": "Antiproliferative activity against human NGP cells assessed as reduction in cell viability incubated for 48 hrs relative to control", "type": "functional"}, "[14]": {"experiment": "Growth inhibition of patient derived 000GKX Neuroblastoma organoid assessed as reduction in viability incubated for […] by CellTiter Glo 3D assay relative to control", "type": "functional", "conditions": "Homo sapiens"}, "[15]": {"target": "T1, Protein cereblon/Aurora kinase A (Homo sapiens)", "experiment": "PROTAC activity at AURKA/CRBN in human NGP cells assessed as AURKA degradation measured for 24 hrs by Western blot analysis", "type": "cell-based", "conditions": "dose 10-1000 nM"}, "[16]": {"tested_on": "NGP", "experiment": "Induction of apoptosis in human NGP cells assessed as increase in caspase3/7 level at 10 nM incubated for 24 hrs", "type": "functional, cell-based", "procedure,_shortened": "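NGP cells were seeded at 25,000 cells/well and allowed to adhere overnight. Compound was dispensed in triplicate with DMSO matched. At 24 h, cell-occupied area was imaged live, then a Caspase-Glo 3/7 assay was run using 50 µL reagent per well. Signal is expressed per cell-occupied area.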"}, "[17]": {"target": "T1, Protein cereblon/Aurora kinase A (Homo sapiens)", "experiment": "PROTAC activity at AURKA/CRBN in human NGP cells assessed as AURKA degradation at 0.1 to 1000 nM measured for 24 hrs by Western blot analysis relative to control", "type": "cell-based", "conditions": "dose 0.1-1000 nM", "procedure,_shortened": "as §1"}, "[18]": {"tested_on": "IMR-32", "experiment": "Antiproliferative activity against human IMR-32 cells assessed as reduction in cell viability incubated for 48 hrs", "type": "functional, cell-based", "conditions": "IMR-32, 48 h", "procedure,_shortened": "as §4"}, "[19]": {"tested_on": "IMR-32", "experiment": "Antiproliferative activity against human IMR-32 cells assessed as reduction in cell viability incubated for 48 hrs relative to control", "type": "functional", "procedure,_shortened": "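Cells grown in RPMI 1640 with 10% fetal calf serum, 2 mM L-glutamine and penicillin/streptomycin at 37 °C, 5% CO2. Seeded at 4500 (IMR-32) or 2100 (SK-N-AS) cells/well in 384-well plates and left to adhere overnight. Concentration range dispensed in triplicate. Confluence tracked by IncuCyte live-cell imaging, and 48h values normalized to DMSO. Absolute IC50 taken from a four-parameter variable-slope fit (n = 4).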"}, "[20]": {"experiment": "Growth inhibition of patient derived NB059 Neuroblastoma organoid assessed as reduction in viability incubated for 48 hrs by CellTiter Glo 3D assay", "type": "functional, tissue-based, Homo sapiens", "conditions": "in the assay text read “120 hrs” for “48 hrs”", "procedure,_shortened": "as §3"}, "[21]": {"experiment": "Growth inhibition of patient derived NB067 Neuroblastoma organoid assessed as reduction in viability incubated for […] by CellTiter Glo 3D assay relative to control", "type": "functional", "conditions": "Homo sapiens"}}, "note": "The source made the active and inactive calls. No cut-off for these calls is given here.", "data": [{"smiles": "O=C1CCC(N2C(=O)c3cccc(OCCOCCOCCOCCNC(=O)[C@]4(Cc5cccc(Nc6nccs6)n5)CC[C@@H](Oc5cccc(Cl)c5F)CC4)c3C2=O)C(=O)N1", "note": "(stereo partly specified)", "values": [{"measurement": "Activity", "setting": "[1]", "value": "Active"}, {"measurement": "Emax", "setting": "[2]", "value": 37.8, "unit": "%"}, {"measurement": "Activity", "setting": "[3]", "value": "inactive"}, {"measurement": "Activity", "setting": "[4]", "value": "Dose-Dependent Effect"}, {"measurement": "Activity", "setting": "[5]", "value": 7, "unit": "%"}, {"measurement": "Activity", "setting": "[6]", "value": 100, "unit": "%"}, {"measurement": "Activity", "setting": "[7]", "value": "Active"}, {"measurement": "IC50", "setting": "[8]", "value": 26.4, "unit": "nM"}, {"measurement": "Activity", "setting": "[9]", "value": 73, "unit": "%"}, {"measurement": "Activity", "setting": "[10]", "value": "Active"}, {"measurement": "IC50", "setting": "[11]", "value": "Not Active"}, {"measurement": "IC50", "setting": "[12]", "value": 31.9, "unit": "nM"}, {"measurement": "Emax", "setting": "[13]", "value": 27.8, "unit": "%"}, {"measurement": "Emax", "setting": "[14]", "value": 38.2, "unit": "%"}, {"measurement": "Activity", "setting": "[15]", "value": "Active"}, {"measurement": "Activity", "setting": "[16]", "value": "Active"}, {"measurement": "Emax", "setting": "[17]", "value": 89, "unit": "%"}, {"measurement": "IC50", "setting": "[18]", "value": 21.5, "unit": "nM"}, {"measurement": "Emax", "setting": "[19]", "value": 14.1, "unit": "%"}, {"measurement": "IC50", "setting": "[20]", "value": "Not Active"}, {"measurement": "Emax", "setting": "[21]", "value": 15.5, "unit": "%"}]}]}
